Source: ChEMBL document CHEMBL4312005, “Optimization of pyrrolizine-based Schiff bases with 4-thiazolidinone motif: Design, synthesis and investigation of cytotoxicity and anti-inflammatory potency” (Eur J Med Chem, 2020)

Key:
[1] = tested on: MCF7; test: Induction of apoptosis in human MCF7 cells assessed as late apoptotic cells at 1 uM incubated for 24 hrs by annexin V FITC and propidium iodide staining based flow cytometry (reference value: 0 to 2.5 %); type: functional
[2] = molecular target: Prostaglandin G/H synthase 1 (Homo sapiens, UniProt P23219); test: Inhibition of human COX1 using arachidonic acid as substrate incubated for 2 mins by ELISA method
[3] = tested on: MCF7; test: Induction of apoptosis in human MCF7 cells assessed as necrotic cells at 1 uM incubated for 24 hrs by annexin V FITC and propidium iodide staining based flow cytometry (reference value: 4.1 to […]); type: functional
[4] = tested on: MCF7; test: Induction of apoptosis in human MCF7 cells assessed as early apoptotic cells at 10 uM incubated for 24 hrs by annexin V FITC and propidium iodide staining based flow cytometry (reference value: 0 to 9 %); type: functional
[5] = tested on: MCF7; test: Induction of apoptosis in human MCF7 cells assessed as necrotic cells at 5 uM incubated for 24 hrs by annexin V FITC and propidium iodide staining based flow cytometry (reference value: 4.1 to […]); type: functional
[6] = tested on: MCF7; test: Induction of apoptosis in human MCF7 cells assessed as viable cells at 1 uM incubated for 24 hrs by annexin V FITC and propidium iodide staining based flow cytometry (reference value: 76 to 95.9 %); type: functional; settings: MCF7, 24 h, read-out: Activity
[7] = tested on: MCF7; test: Cell cycle arrest in human MCF7 cells assessed as subG1 accumulation at 1 uM incubated for 24 hrs by propidium iodide based flow cytometry (reference value: 0.6 to 3 %); type: functional
[8] = tested on: MCF7; test: Cell cycle arrest in human MCF7 cells assessed as G2/M phase accumulation at 5 uM incubated for 24 hrs by propidium iodide based flow cytometry (reference value: 17.2 to 26.8 %); type: functional
[9] = Selectivity index, ratio of IC50 for cytotoxicity against human MRC5 cells to IC50 for antiproliferative activity against human A2780 cells; settings: MRC5 cells versus A2780 cells
[10] = tested on: MCF7; test: Cell cycle arrest in human MCF7 cells assessed as S phase accumulation at 1 uM incubated for 24 hrs by propidium iodide based flow cytometry (reference value: 17.3 to 28.5 %); type: functional
[11] = tested on: MCF7; test: Cell cycle arrest in human MCF7 cells assessed as subG1 accumulation at 10 uM incubated for 24 hrs by propidium iodide based flow cytometry (reference value: 0.6 to 3 %); type: functional
[12] = tested on: MCF7; test: Induction of apoptosis in human MCF7 cells assessed as viable cells at 5 uM incubated for 24 hrs by annexin V FITC and propidium iodide staining based flow cytometry (reference value: 76 to 95.9 %); type: functional; settings: MCF7, 24 h, read-out: Activity
[13] = tested on: MCF7; test: Cell cycle arrest in human MCF7 cells assessed as G1 accumulation at 1 uM incubated for 24 hrs by propidium iodide based flow cytometry (reference value: 49.6 to 55.1 %); type: functional
[14] = tested on: MCF7; test: Antiproliferative activity against human MCF7 cells assessed as reduction in cell growth incubated for 72 hrs by MTT assay; type: functional, cell-based; settings: MCF7, 72 h
Method in brief: (§1)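 MTT assay on MCF-7, A2780, HT29 and normal MRC5 fibroblast lines (ATCC) grown in DMEM with 10% FBS. Cells exposed to compounds for 72 h, then reduced MTT read at 570 nm.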

[15] = Selectivity index, ratio of IC50 for cytotoxicity against human MRC5 cells to IC50 for antiproliferative activity against human MCF7 cells; settings: MRC5 cells versus MCF7 cells
[16] = tested on: MCF7; test: Induction of apoptosis in human MCF7 cells assessed as late apoptotic cells at 10 uM incubated for 24 hrs by annexin V FITC and propidium iodide staining based flow cytometry (reference value: 0 to 2.5 %); type: functional
[17] = tested on: Rattus norvegicus; test: Antiinflammatory activity against albino rats assessed as inhibition of carrageenan-induced paw edema at 0.5 mmol, po measured after 4 hrs relative to control; type: functional
Method in brief: (§2)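 Carrageenan rat paw edema (Winter method) in male and female adult albino rats (100-140 g). […] Swelling inhibition expressed as % of control at 2-4 h after carrageenan injection.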

[18] = tested on: MCF7; test: Cell cycle arrest in human MCF7 cells assessed as S phase accumulation at 10 uM incubated for 24 hrs by propidium iodide based flow cytometry (reference value: 17.3 to 28.5 %); type: functional
[19] = tested on: MCF7; test: Induction of apoptosis in human MCF7 cells assessed as necrotic cells at 10 uM incubated for 24 hrs by annexin V FITC and propidium iodide staining based flow cytometry (reference value: 4.1 to […]); type: functional
[20] = tested on: MCF7; test: Induction of apoptosis in human MCF7 cells assessed as late apoptotic cells at 5 uM incubated for 24 hrs by annexin V FITC and propidium iodide staining based flow cytometry (reference value: 0 to 2.5 %); type: functional
[21] = tested on: MCF7; test: Cell cycle arrest in human MCF7 cells assessed as G1 accumulation at 5 uM incubated for 24 hrs by propidium iodide based flow cytometry (reference value: 49.6 to 55.1 %); type: functional
[22] = tested on: MCF7; test: Cell cycle arrest in human MCF7 cells assessed as S phase accumulation at 5 uM incubated for 24 hrs by propidium iodide based flow cytometry (reference value: 17.3 to 28.5 %); type: functional
[23] = tested on: MCF7; test: Induction of apoptosis in human MCF7 cells assessed as viable cells at 10 uM incubated for 24 hrs by annexin V FITC and propidium iodide staining based flow cytometry (reference value: 76 to 95.9 %); type: functional; settings: MCF7, 24 h, read-out: Activity
[24] = tested on: MCF7; test: Cell cycle arrest in human MCF7 cells assessed as G2/M phase accumulation at 1 uM incubated for 24 hrs by propidium iodide based flow cytometry (reference value: 17.2 to 26.8 %); type: functional
[25] = tested on: A2780; test: Antiproliferative activity against human A2780 cells assessed as reduction in cell growth incubated for 72 hrs by MTT assay; type: functional, cell-based; settings: A2780, 72 h; method in brief: as §1
[26] = tested on: MRC5; test: Cytotoxicity against human MRC5 cells assessed as reduction in cell growth incubated for 72 hrs by MTT assay; type: cell-based; settings: MRC5, 72 h; method in brief: as §1
[27] = tested on: MCF7; test: Cell cycle arrest in human MCF7 cells assessed as G2/M phase accumulation at 10 uM incubated for 24 hrs by propidium iodide based flow cytometry (reference value: 17.2 to 26.8 %); type: functional
[28] = Selectivity index, ratio of IC50 for cytotoxicity against human MRC5 cells to IC50 for antiproliferative activity against human HT-29 cells; settings: MRC5 cells versus HT-29 cells
[29] = tested on: Rattus norvegicus; test: Antiinflammatory activity against albino rats assessed as inhibition of carrageenan-induced paw edema at 0.5 mmol, po measured after 2 hrs relative to control; type: functional; method in brief: as §2
[30] = tested on: MCF7; test: Induction of apoptosis in human MCF7 cells assessed as early apoptotic cells at 5 uM incubated for 24 hrs by annexin V FITC and propidium iodide staining based flow cytometry (reference value: 0 to 9 %); type: functional
[31] = tested on: MCF7; test: Antiproliferative activity against human MCF7 cells assessed as cell viability at 5 uM incubated for 48 hrs by MTT assay (reference value: 100 %); type: functional; settings: MCF7, 48 h, read-out: Activity
Method in brief: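 Preliminary single-dose screen by MTT assay. MCF-7 cells grown in DMEM/10% FBS were exposed to 5 μM compound for 48 h, and growth% was determined. Values are mean ± S.D., n = 6.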

[32] = tested on: MCF7; test: Cell cycle arrest in human MCF7 cells assessed as subG1 accumulation at 5 uM incubated for 24 hrs by propidium iodide based flow cytometry (reference value: 0.6 to 3 %); type: functional
[33] = tested on: HT-29; test: Antiproliferative activity against human HT-29 cells assessed as reduction in cell growth incubated for 72 hrs by MTT assay; type: functional, cell-based; settings: HT-29, 72 h; method in brief: as §1
[34] = tested on: MCF7; test: Cell cycle arrest in human MCF7 cells assessed as G1 accumulation at 10 uM incubated for 24 hrs by propidium iodide based flow cytometry (reference value: 49.6 to 55.1 %); type: functional
[35] = tested on: MCF7; test: Induction of apoptosis in human MCF7 cells assessed as early apoptotic cells at 1 uM incubated for 24 hrs by annexin V FITC and propidium iodide staining based flow cytometry (reference value: 0 to 9 %); type: functional

Sequence of Prostaglandin G/H synthase 1 (P23219 whole entry): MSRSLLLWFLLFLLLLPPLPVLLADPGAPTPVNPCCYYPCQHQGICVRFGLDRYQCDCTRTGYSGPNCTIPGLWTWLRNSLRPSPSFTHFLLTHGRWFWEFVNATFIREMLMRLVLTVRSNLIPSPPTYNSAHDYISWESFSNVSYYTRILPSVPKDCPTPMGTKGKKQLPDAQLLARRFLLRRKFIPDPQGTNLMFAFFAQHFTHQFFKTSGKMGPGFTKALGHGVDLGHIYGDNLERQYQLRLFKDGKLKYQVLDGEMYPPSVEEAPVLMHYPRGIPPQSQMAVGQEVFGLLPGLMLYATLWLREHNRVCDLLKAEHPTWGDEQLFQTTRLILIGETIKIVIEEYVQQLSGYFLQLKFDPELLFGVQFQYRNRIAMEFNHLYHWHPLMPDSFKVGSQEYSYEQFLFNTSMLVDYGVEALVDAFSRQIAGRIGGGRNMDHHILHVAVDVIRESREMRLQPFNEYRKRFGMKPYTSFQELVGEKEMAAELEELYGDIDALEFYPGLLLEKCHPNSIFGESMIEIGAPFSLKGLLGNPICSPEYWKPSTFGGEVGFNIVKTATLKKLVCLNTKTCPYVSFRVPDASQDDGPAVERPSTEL

SMILES: N#Cc1c(/N=C/c2ccco2)c(C(=O)Nc2ccc(Br)cc2)n2c1CCC2
- Activity [1]: 8.8%
- IC50 [2]: 13.2 µM
- Activity [3]: 11.4%
- Activity [4]: 7.2%
- Activity [5]: 15.2%
- viability at 1 µM [6]: 67%
- Activity [7]: 1.1%
- Activity [8]: 21.8%
- selectivity ratio [9]: 1 to 10
- Activity [10]: 53.7%
- Activity [11]: 0.4%
- viability at 5 µM [12]: 67%
- Activity [13]: 24.5%
- IC50 [14]: 6.89 µM
- selectivity ratio [15]: 1 to 10
- Activity [16]: 5.3%
- inhibition (INH) [17]: 35.79%
- Activity [18]: 51.5%
- Activity [19]: 16.4%
- Activity [20]: 6.3%
- Activity [21]: 25.5%
- Activity [22]: 53.6%
- viability at 10 µM [23]: 71.2%
- Activity [24]: 22.1%
- IC50 [25]: 12.2 µM
- IC50 [26]: 15.7 µM
- Activity [27]: 23%
- selectivity ratio [28]: 1 to 10
- inhibition (INH) [29]: 18.83%
- Activity [30]: 11.5%
- viability at 5 µM [31]: 64%
- Activity [32]: 0.4%
- IC50 [33]: 2.04 µM
- Activity [34]: 25%
- Activity [35]: 12.8%

SMILES: CS(=O)(=O)CCNCc1ccc(-c2ccc3ncnc(Nc4ccc(OCc5cccc(F)c5)c(Cl)c4)c3c2)o1 [LAPATINIB]
- IC50 [26]: 13.7 µM
- IC50 [33]: 12.7 µM

SMILES: CC/C=N/c1c(C#N)c2n(c1C(=O)Nc1ccc(C)cc1)CCC2
- IC50 [2]: 27.7 µM
- IC50 [14]: 0.84 µM
- IC50 [25]: 3.88 µM
- IC50 [26]: 0.56 µM
- IC50 [33]: 0.61 µM

SMILES: CC/C=N/c1c(C#N)c2n(c1C(=O)Nc1ccc(Cl)cc1)CCC2
- IC50 [2]: 15.6 µM
- IC50 [14]: 0.74 µM
- inhibition (INH) [17]: 24.06%
- IC50 [25]: 0.58 µM
- IC50 [26]: 0.17 µM
- inhibition (INH) [29]: 19.17%
- IC50 [33]: 1.02 µM

SMILES: CC/C=N/c1c(C#N)c2n(c1C(=O)Nc1ccccc1)CCCC2
- IC50 [2]: 27.2 µM
- IC50 [14]: 1.43 µM
- IC50 [25]: 15.6 µM
- IC50 [26]: 1.53 µM
- IC50 [33]: 0.14 µM

SMILES: N#Cc1c(/N=C/c2ccccc2)c(C(=O)Nc2ccc(Br)cc2)n2c1CCC2
- IC50 [2]: > 100 µM
- selectivity ratio [9]: 2 to 52
- IC50 [14]: 0.5 µM
- selectivity ratio [15]: 2 to 52
- IC50 [25]: 4.16 µM
- IC50 [26]: 9 µM
- selectivity ratio [28]: 2 to 52
- viability at 5 µM [31]: 73%
- IC50 [33]: 2.97 µM

SMILES: N#Cc1c(/N=C/c2cccnc2)c(C(=O)Nc2ccc(Br)cc2)n2c1CCC2
- IC50 [2]: > 100 µM
- selectivity ratio [9]: 1 to 10
- IC50 [14]: 11.3 µM
- selectivity ratio [15]: 1 to 10
- IC50 [25]: 23 µM
- IC50 [26]: 25.6 µM
- selectivity ratio [28]: 1 to 10
- viability at 5 µM [31]: 81%
- IC50 [33]: 2.63 µM

SMILES: N#Cc1c(/N=C/c2ccc(Cl)cc2)c(C(=O)Nc2ccc(Br)cc2)n2c1CCC2
- IC50 [2]: > 100 µM
- selectivity ratio [9]: 2 to 52
- IC50 [14]: 6.03 µM
- selectivity ratio [15]: 2 to 52
- IC50 [25]: 8.3 µM
- IC50 [26]: 13.8 µM
- selectivity ratio [28]: 2 to 52
- viability at 5 µM [31]: 73%
- IC50 [33]: 7.79 µM
